Results on one compound are retold here after ChEMBL document CHEMBL1177799 (Bioorg Med Chem Lett, 2010).

For data set [1], the target named is T1, Adenosine receptor A2b (Homo sapiens, UniProt P29275).
T1 sequence (P29275 whole entry): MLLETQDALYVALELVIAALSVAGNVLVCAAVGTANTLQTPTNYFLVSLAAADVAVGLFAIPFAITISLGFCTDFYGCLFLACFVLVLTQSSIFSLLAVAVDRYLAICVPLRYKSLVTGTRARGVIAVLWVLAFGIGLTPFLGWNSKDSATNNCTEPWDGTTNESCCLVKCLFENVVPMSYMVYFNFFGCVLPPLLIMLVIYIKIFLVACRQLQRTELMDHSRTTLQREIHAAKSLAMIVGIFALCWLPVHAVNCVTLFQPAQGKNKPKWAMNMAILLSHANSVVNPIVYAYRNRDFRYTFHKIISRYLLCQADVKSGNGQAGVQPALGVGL
The data set is described as follows: Antagonist activity at human adenosine A2B receptor expressed in CHO cells assessed as inhibition of adenosine-induced cAMP production. Type of data set: functional, cell-based. The method, boiled down: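 CHO cells stably transfected with human A2B receptor, grown overnight as monolayer (7500 cells/well), washed with Krebs buffer, then exposed to compounds in Krebs buffer (final DMSO 1.1%) for 20–25 min. Wells emptied, cells lysed and cAMP measured with an enzyme-fragment complementation cAMP kit for adherent cells.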
In general terms: Cyclic AMP is a second messenger, typically raised through Gs and lowered through Gi signalling.

In another data set the target is T2, Adenosine receptor A1 (Homo sapiens, UniProt P30542).
T2 sequence (P30542 whole entry): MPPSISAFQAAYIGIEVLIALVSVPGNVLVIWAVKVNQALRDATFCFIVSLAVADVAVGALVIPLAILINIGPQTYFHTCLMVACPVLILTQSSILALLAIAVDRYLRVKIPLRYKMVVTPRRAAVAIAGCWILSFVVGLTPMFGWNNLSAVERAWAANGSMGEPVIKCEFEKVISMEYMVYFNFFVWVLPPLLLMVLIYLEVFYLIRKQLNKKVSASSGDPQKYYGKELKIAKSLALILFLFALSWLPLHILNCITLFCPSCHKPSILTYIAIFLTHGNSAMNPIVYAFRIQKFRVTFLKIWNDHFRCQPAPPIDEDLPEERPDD
The data set can be described thus: Displacement of [3H]-DPCPX from human adenosine A1 receptor expressed in CHO-K1 cells after 1 hr by scintillation counting. The class given is cell-based. Put shortly:
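Commercial human A1 membranes (10 µg/well) in HEPES 50 mM, NaCl 100 mM, MgCl2 1 mM buffer; competition against [3H]-DPCPX (4.8 nM final), 1 h at room temperature with orbital shaking. Filtration harvest on polyethyleneimine-treated (0.5%) glass-fibre plates, air-dried, scintillation counting.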
For orientation: In a radioligand displacement assay an active substance lowers the binding of a labelled ligand.

Data set [2] in a line: Cmax in Han Wistar rat at 50 mg/kg, po up to 24 hrs by LC-MS analysis. Type of data set: ADME, organism-based. The settings on record: in vivo. Also noted: dose 50 mg/kg, route oral.
The nature of data set [3]: Extrapolated AUC in Han Wistar rat at 50 mg/kg, po up to 24 hrs by LC-MS analysis. Also noted: time < 24 hr, dose 50 mg/kg, route oral. The settings on record: in vivo. The class given is ADME, organism-based.
Another data set addresses Adenosine receptor A2a (Homo sapiens, UniProt P29274). The data set is described as follows: Displacement of [3H]-ZM241385 from human adenosine A2A receptor expressed in CHO-K1 cells after 1 hr by scintillation counting. Type of data set: cell-based.
For a further data set, the target named is T3, Adenosine receptor A3 (Homo sapiens, UniProt P0DMS8).
T3 sequence (P0DMS8 whole entry): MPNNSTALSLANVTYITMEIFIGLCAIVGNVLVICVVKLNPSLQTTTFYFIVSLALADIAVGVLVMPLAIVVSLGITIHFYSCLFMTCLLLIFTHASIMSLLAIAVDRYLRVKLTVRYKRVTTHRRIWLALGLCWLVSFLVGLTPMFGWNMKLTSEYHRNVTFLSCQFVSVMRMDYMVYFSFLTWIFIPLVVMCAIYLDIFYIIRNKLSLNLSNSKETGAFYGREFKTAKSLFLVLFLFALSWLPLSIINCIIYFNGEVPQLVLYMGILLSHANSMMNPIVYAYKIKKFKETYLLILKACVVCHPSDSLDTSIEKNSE
The data set can be described thus: Binding affinity to adenosine A3 receptor.

Data set [4] in a line: Volume of distribution in Han Wistar rat at 2.5 mg/kg, iv up to 24 hrs by LC-MS analysis. The settings on record: in vivo. The class given is ADME, organism-based. Also noted: dose 2.5 mg/kg, route intravenous. The method, boiled down:
(§1)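 Male Han Wistar rats (n = 4) received a single 2.5 mg/kg intravenous tail-vein injection in DMA/PEG 400/40% HPBCD/H₂O. Plasma was sampled up to 24 h after dosing, and plasma drug levels were measured by LC–MS to derive the PK parameters.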

A short description of data set [5]: Extrapolated AUC in Han Wistar rat at 2.5 mg/kg, iv up to 24 hrs by LC-MS analysis. Type of data set: ADME, organism-based. Details: time < 24 hr, dose 2.5 mg/kg, route intravenous. The note with it: in vivo.
A short description of data set [6]: Half life in Han Wistar rat at 50 mg/kg, po up to 24 hrs by LC-MS analysis. The class given is ADME, organism-based. Details: dose 50 mg/kg, route oral. The settings on record: in vivo. The method, boiled down:
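Male Han Wistar rats (n = 4 per route): iv 2.5 mg/kg via tail vein in DMA/PEG 400/40% HPBCD/H2O, or po 50 mg/kg in Capmul PG8 by intubation tube. Plasma sampled up to 24 h after dosing, drug levels measured by LC–MS.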

In data set [7] the target is T1, Adenosine receptor A2b. The data set is described as follows: Displacement of [3H]ZM241385 from human adenosine A2B receptor expressed in CHO cells after 1 hr by scintillation counting. The class given is cell-based. The method, boiled down:
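Whole CHO cells expressing human A2B receptor, harvested mechanically from 80% confluent flasks, frozen, then resuspended in assay buffer on assay day. Competition against [3H]ZM241385 (30 nM final), 1 h at room temperature with shaking. Harvest on 0.5% polyethyleneimine-treated filter plates, air-dried, scintillation counting.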

Data set [8] can be described thus: Clearance in Han Wistar rat at 2.5 mg/kg, iv up to 24 hrs by LC-MS analysis. Type of data set: ADME, organism-based. Also noted: dose 2.5 mg/kg, route intravenous. The settings on record: in vivo. Put shortly: as §1

Adenosine receptor A2a, sequence (P29274 whole entry): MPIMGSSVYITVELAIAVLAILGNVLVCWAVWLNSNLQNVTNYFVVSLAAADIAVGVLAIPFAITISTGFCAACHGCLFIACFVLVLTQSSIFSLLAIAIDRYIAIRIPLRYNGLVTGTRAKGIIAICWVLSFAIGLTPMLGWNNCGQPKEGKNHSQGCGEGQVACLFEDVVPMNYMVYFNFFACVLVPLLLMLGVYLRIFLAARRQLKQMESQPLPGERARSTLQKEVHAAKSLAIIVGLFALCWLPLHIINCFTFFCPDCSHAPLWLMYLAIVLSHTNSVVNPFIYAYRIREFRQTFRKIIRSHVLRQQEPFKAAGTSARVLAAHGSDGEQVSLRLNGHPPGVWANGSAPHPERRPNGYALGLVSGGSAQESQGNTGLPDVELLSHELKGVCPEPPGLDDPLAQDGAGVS

As to `CCN(C(C)=O)c1ccc(OC)c2nc(NC(=O)c3ccnn3C)sc12`, the half-inhibitory concentration (IC50) at Adenosine receptor A2b [1] was 21 nM. The Ki at Adenosine receptor A1 worked out at 100 nM; on Adenosine receptor A2a, 51 nM; at Adenosine receptor A3, 80 nM; at Adenosine receptor A2b [7] it was 8 nM. Moreover, the Cmax in data set [2] amounted to 7420 ng/mL. Besides, the AUC at 24 h in data set [3] is 74400 ng·h/mL; in data set [5], 929 ng·h/mL. In [4], this compound displayed a distribution volume (Vd) of 3 L/kg. In addition, the half-life in [6] is 2.1 h. In addition, in data set [8], the clearance was determined as 46 mL/min/kg.

In general, IC50 refers to the midpoint of a concentration-inhibition curve. Broadly, the Ki is a measure of affinity in units of concentration, obtained from inhibition or displacement. Read a high Ki as a looser hold on the target. For orientation: Cmax means the highest concentration seen after dosing. The term AUC denotes concentration integrated over time. What is called Vd is the apparent volume that relates the amount in the body to the concentration in plasma or blood. Broadly, the half-life is the time needed for the level to fall by half in the phase considered. One may read the clearance as the rate of elimination divided by the concentration. Low readings indicate inefficient removal, high ones efficient removal.
